Measured values: ChEMBL document CHEMBL5724801, “EUbOPEN Chemogenomics Library - Multiplex” (2024)
“And” between values parts separate entries of the source, which are not always exact repeats. Identical values can stand only once.

System: U2OS
Assay: Multiplex assay against U2OS
Format: toxicity, cell-based
Details: human, 12 h, 1 µM, compound concentration 1 uM
In short: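 Hoechst33342, BioTracker Green Microtubule Cytoskeleton Dye, MitoTracker Red and Annexin V Alexa Fluor 680 were added to live cells at seeding, and imaging on a CQ1 microscope at 37°C and 5% CO2 followed compound addition. Gating by CellPathfinder machine learning separated cells into Hoechst high-intensity objects or normal cells, then normal cells into healthy, pyknosed or fragmented nuclei, then pyknosed cells into mitotic or apoptotic. Per cents of healthy-nucleus cells are reported for the tubulin, mitochondrial-mass and membrane-permeability phenotypes.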

SMILES	Population Apoptotic (%)	Population Fragmented Nuclei (%)	Population Healthy Nuclei (%)	Population Hoechst High Intensity Objects (%)	Population Membrane Permeable-Phenotype (%)	Population Mitochondria Different-Phenotype (%)	Population Mitotic Cells (%)	Population Normal (%)	Population Pyknosed Nuclei (%)	Population Tubulin-Different-Phenotype (%)
Nc1nc(CC(=O)Nc2ccc(CCNC[C@H](O)c3ccccc3)cc2)cs1 [MIRABEGRON]	86% and 100%	24% and 13%	62% and 74%	1% and 0%	6% and 5%	3% and 2%	13% and 0%	98% and 99%	12%	4% and 5%
COc1ccc2c(c1OCc1ccccc1)C[C@@H](C(=O)O)N(C(=O)C(c1ccccc1)c1ccccc1)C2 [OLODANRIGAN]	82% and 66%	31% and 18%	59% and 75%	2% and 3%	4% and 6%	0% and 4%	17% and 33%	97% and 96%	8% and 5%	1% and 2%
Cc1cc(NC(=O)NCCN2CCC(O)(Cc3ccccc3)CC2)c2ccccc2n1 [PALOSURAN]	80% and 71%	27% and 19%	65% and 71%	1% and 0%	4% and 2%	2% and 0%	20% and 28%	98% and 100%	6% and 9%	1%
C[C@H](NC(=O)c1c(C(F)F)nn(C)c1Oc1cccc(C(F)(F)F)c1)c1ccc(C(=O)O)cc1 [PALUPIPRANT]	60% and 91%	27% and 12%	63% and 78%	3% and 0%	4%	1% and 0%	–	96% and 99%	8% and 9%	1% and 2%

Same assay, conditions: human, 12 h, 1 µM, compound concentration 1 uM

SMILES	Total Cell Count
Nc1nc(CC(=O)Nc2ccc(CCNC[C@H](O)c3ccccc3)cc2)cs1 [MIRABEGRON]	240 and 107
COc1ccc2c(c1OCc1ccccc1)C[C@@H](C(=O)O)N(C(=O)C(c1ccccc1)c1ccccc1)C2 [OLODANRIGAN]	286 and 112
Cc1cc(NC(=O)NCCN2CCC(O)(Cc3ccccc3)CC2)c2ccccc2n1 [PALOSURAN]	220 and 145
C[C@H](NC(=O)c1c(C(F)F)nn(C)c1Oc1cccc(C(F)(F)F)c1)c1ccc(C(=O)O)cc1 [PALUPIPRANT]	266 and 132

Same assay, conditions: human, 12 h, 10 µM, compound concentration 10 uM

SMILES	Population Apoptotic (%)	Population Fragmented Nuclei (%)	Population Healthy Nuclei (%)	Population Hoechst High Intensity Objects (%)	Population Membrane Permeable-Phenotype (%)	Population Mitochondria Different-Phenotype (%)	Population Mitotic Cells (%)	Population Normal (%)	Population Pyknosed Nuclei (%)	Population Tubulin-Different-Phenotype (%)
Nc1nc(CC(=O)Nc2ccc(CCNC[C@H](O)c3ccccc3)cc2)cs1 [MIRABEGRON]	86% and 66%	18% and 21%	70% and 71%	1% and 0%	6% and 7%	2% and 3%	13% and 33%	98% and 99%	11% and 6%	4% and 1%
COc1ccc2c(c1OCc1ccccc1)C[C@@H](C(=O)O)N(C(=O)C(c1ccccc1)c1ccccc1)C2 [OLODANRIGAN]	78% and 81%	30% and 26%	64% and 63%	1% and 0%	6% and 2%	1%	21% and 18%	98% and 99%	5% and 10%	2%
Cc1cc(NC(=O)NCCN2CCC(O)(Cc3ccccc3)CC2)c2ccccc2n1 [PALOSURAN]	72% and 66%	30% and 17%	59% and 70%	3%	6% and 12%	1% and 2%	28% and 33%	96%	9% and 11%	1% and 8%
C[C@H](NC(=O)c1c(C(F)F)nn(C)c1Oc1cccc(C(F)(F)F)c1)c1ccc(C(=O)O)cc1 [PALUPIPRANT]	83% and 100%	28% and 13%	62% and 77%	3%	7% and 5%	4% and 2%	16% and 0%	96%	8%	5% and 2%

Same assay, conditions: human, 12 h, 10 µM, compound concentration 10 uM

SMILES	Total Cell Count
Nc1nc(CC(=O)Nc2ccc(CCNC[C@H](O)c3ccccc3)cc2)cs1 [MIRABEGRON]	319 and 136
COc1ccc2c(c1OCc1ccccc1)C[C@@H](C(=O)O)N(C(=O)C(c1ccccc1)c1ccccc1)C2 [OLODANRIGAN]	273 and 110
Cc1cc(NC(=O)NCCN2CCC(O)(Cc3ccccc3)CC2)c2ccccc2n1 [PALOSURAN]	266 and 107
C[C@H](NC(=O)c1c(C(F)F)nn(C)c1Oc1cccc(C(F)(F)F)c1)c1ccc(C(=O)O)cc1 [PALUPIPRANT]	293 and 117

Same assay, conditions: human, 24 h, 1 µM, compound concentration 1 uM

SMILES	Population Apoptotic (%)	Population Fragmented Nuclei (%)	Population Healthy Nuclei (%)	Population Hoechst High Intensity Objects (%)	Population Membrane Permeable-Phenotype (%)	Population Mitochondria Different-Phenotype (%)	Population Mitotic Cells (%)	Population Normal (%)	Population Pyknosed Nuclei (%)	Population Tubulin-Different-Phenotype (%)
Nc1nc(CC(=O)Nc2ccc(CCNC[C@H](O)c3ccccc3)cc2)cs1 [MIRABEGRON]	82% and 58%	21% and 11%	70% and 79%	2% and 0%	4% and 9%	2% and 3%	17% and 41%	97% and 99%	8% and 9%	3% and 7%
COc1ccc2c(c1OCc1ccccc1)C[C@@H](C(=O)O)N(C(=O)C(c1ccccc1)c1ccccc1)C2 [OLODANRIGAN]	87% and 55%	25% and 18%	64% and 74%	0% and 2%	2% and 9%	0% and 6%	–	99% and 97%	10% and 6%	2% and 5%
Cc1cc(NC(=O)NCCN2CCC(O)(Cc3ccccc3)CC2)c2ccccc2n1 [PALOSURAN]	94% and 66%	26% and 17%	66% and 74%	1%	3% and 7%	3% and 7%	–	98%	6% and 8%	2% and 3%
C[C@H](NC(=O)c1c(C(F)F)nn(C)c1Oc1cccc(C(F)(F)F)c1)c1ccc(C(=O)O)cc1 [PALUPIPRANT]	87% and 94%	20% and 14%	72% and 73%	2% and 1%	4% and 5%	1% and 0%	12% and 5%	97% and 98%	7% and 11%	3% and 5%

Same assay, conditions: human, 24 h, 1 µM, compound concentration 1 uM

SMILES	Total Cell Count
Nc1nc(CC(=O)Nc2ccc(CCNC[C@H](O)c3ccccc3)cc2)cs1 [MIRABEGRON]	289 and 125
COc1ccc2c(c1OCc1ccccc1)C[C@@H](C(=O)O)N(C(=O)C(c1ccccc1)c1ccccc1)C2 [OLODANRIGAN]	311 and 143
Cc1cc(NC(=O)NCCN2CCC(O)(Cc3ccccc3)CC2)c2ccccc2n1 [PALOSURAN]	276 and 173
C[C@H](NC(=O)c1c(C(F)F)nn(C)c1Oc1cccc(C(F)(F)F)c1)c1ccc(C(=O)O)cc1 [PALUPIPRANT]	316 and 147

Same assay, conditions: human, 24 h, 10 µM, compound concentration 10 uM

SMILES	Population Apoptotic (%)	Population Fragmented Nuclei (%)	Population Healthy Nuclei (%)	Population Hoechst High Intensity Objects (%)	Population Membrane Permeable-Phenotype (%)	Population Mitochondria Different-Phenotype (%)	Population Mitotic Cells (%)	Population Normal (%)	Population Pyknosed Nuclei (%)	Population Tubulin-Different-Phenotype (%)
Nc1nc(CC(=O)Nc2ccc(CCNC[C@H](O)c3ccccc3)cc2)cs1 [MIRABEGRON]	86% and 76%	17% and 20%	75% and 71%	1%	5% and 9%	3% and 5%	13% and 23%	98%	7%	3% and 4%
COc1ccc2c(c1OCc1ccccc1)C[C@@H](C(=O)O)N(C(=O)C(c1ccccc1)c1ccccc1)C2 [OLODANRIGAN]	83% and 50%	27% and 22%	66% and 72%	1% and 0%	4%	0% and 1%	–	98% and 100%	5% and 4%	1% and 2%
Cc1cc(NC(=O)NCCN2CCC(O)(Cc3ccccc3)CC2)c2ccccc2n1 [PALOSURAN]	92% and 75%	26% and 19%	65% and 74%	3%	4% and 11%	0% and 1%	–	96%	8% and 6%	2% and 5%
C[C@H](NC(=O)c1c(C(F)F)nn(C)c1Oc1cccc(C(F)(F)F)c1)c1ccc(C(=O)O)cc1 [PALUPIPRANT]	91%	18% and 13%	74% and 77%	2%	5%	3% and 1%	8%	97%	7% and 8%	1% and 0%

Same assay, conditions: human, 24 h, 10 µM, compound concentration 10 uM

SMILES	Total Cell Count
Nc1nc(CC(=O)Nc2ccc(CCNC[C@H](O)c3ccccc3)cc2)cs1 [MIRABEGRON]	405 and 167
COc1ccc2c(c1OCc1ccccc1)C[C@@H](C(=O)O)N(C(=O)C(c1ccccc1)c1ccccc1)C2 [OLODANRIGAN]	318 and 123
Cc1cc(NC(=O)NCCN2CCC(O)(Cc3ccccc3)CC2)c2ccccc2n1 [PALOSURAN]	297 and 129
C[C@H](NC(=O)c1c(C(F)F)nn(C)c1Oc1cccc(C(F)(F)F)c1)c1ccc(C(=O)O)cc1 [PALUPIPRANT]	339 and 139

Same assay, conditions: human, 48 h, 1 µM, compound concentration 1 uM

SMILES	Population Apoptotic (%)	Population Fragmented Nuclei (%)	Population Healthy Nuclei (%)	Population Hoechst High Intensity Objects (%)	Population Membrane Permeable-Phenotype (%)	Population Mitochondria Different-Phenotype (%)	Population Mitotic Cells (%)	Population Normal (%)	Population Pyknosed Nuclei (%)	Population Tubulin-Different-Phenotype (%)
Nc1nc(CC(=O)Nc2ccc(CCNC[C@H](O)c3ccccc3)cc2)cs1 [MIRABEGRON]	84% and 78%	17% and 12%	72% and 74%	2%	4% and 8%	3%	15% and 21%	97%	9% and 13%	3% and 7%
COc1ccc2c(c1OCc1ccccc1)C[C@@H](C(=O)O)N(C(=O)C(c1ccccc1)c1ccccc1)C2 [OLODANRIGAN]	91% and 78%	22% and 14%	70% and 77%	3% and 4%	4% and 3%	1% and 3%	8% and 21%	96% and 95%	7%	2%
Cc1cc(NC(=O)NCCN2CCC(O)(Cc3ccccc3)CC2)c2ccccc2n1 [PALOSURAN]	96% and 84%	25% and 15%	68% and 73%	1% and 3%	5% and 7%	3% and 5%	–	98% and 97%	6% and 11%	3% and 4%
C[C@H](NC(=O)c1c(C(F)F)nn(C)c1Oc1cccc(C(F)(F)F)c1)c1ccc(C(=O)O)cc1 [PALUPIPRANT]	82% and 92%	15%	73% and 70%	2% and 0%	3%	1% and 0%	17% and 7%	97% and 99%	11% and 13%	1% and 2%

Same assay, conditions: human, 48 h, 1 µM, compound concentration 1 uM

SMILES	Total Cell Count
Nc1nc(CC(=O)Nc2ccc(CCNC[C@H](O)c3ccccc3)cc2)cs1 [MIRABEGRON]	394 and 179
COc1ccc2c(c1OCc1ccccc1)C[C@@H](C(=O)O)N(C(=O)C(c1ccccc1)c1ccccc1)C2 [OLODANRIGAN]	483 and 184
Cc1cc(NC(=O)NCCN2CCC(O)(Cc3ccccc3)CC2)c2ccccc2n1 [PALOSURAN]	411 and 233
C[C@H](NC(=O)c1c(C(F)F)nn(C)c1Oc1cccc(C(F)(F)F)c1)c1ccc(C(=O)O)cc1 [PALUPIPRANT]	426 and 207

Same assay, conditions: human, 48 h, 10 µM, compound concentration 10 uM

SMILES	Population Apoptotic (%)	Population Fragmented Nuclei (%)	Population Healthy Nuclei (%)	Population Hoechst High Intensity Objects (%)	Population Membrane Permeable-Phenotype (%)	Population Mitochondria Different-Phenotype (%)	Population Mitotic Cells (%)	Population Normal (%)	Population Pyknosed Nuclei (%)	Population Tubulin-Different-Phenotype (%)
Nc1nc(CC(=O)Nc2ccc(CCNC[C@H](O)c3ccccc3)cc2)cs1 [MIRABEGRON]	87% and 70%	14%	74% and 78%	2%	5% and 3%	2% and 3%	12% and 29%	97%	10% and 7%	2% and 1%
COc1ccc2c(c1OCc1ccccc1)C[C@@H](C(=O)O)N(C(=O)C(c1ccccc1)c1ccccc1)C2 [OLODANRIGAN]	88% and 85%	20% and 18%	71% and 77%	1%	5% and 7%	1% and 6%	11% and 14%	98%	8% and 4%	3% and 5%
Cc1cc(NC(=O)NCCN2CCC(O)(Cc3ccccc3)CC2)c2ccccc2n1 [PALOSURAN]	97% and 89%	20% and 16%	70% and 72%	1%	5% and 7%	2% and 4%	2% and 10%	98%	9% and 10%	2% and 1%
C[C@H](NC(=O)c1c(C(F)F)nn(C)c1Oc1cccc(C(F)(F)F)c1)c1ccc(C(=O)O)cc1 [PALUPIPRANT]	91% and 85%	18% and 14%	73% and 79%	2% and 1%	5% and 1%	3% and 1%	8% and 14%	97% and 98%	7% and 6%	3% and 0%

Same assay, conditions: human, 48 h, 10 µM, compound concentration 10 uM

SMILES	Total Cell Count
Nc1nc(CC(=O)Nc2ccc(CCNC[C@H](O)c3ccccc3)cc2)cs1 [MIRABEGRON]	534 and 232
COc1ccc2c(c1OCc1ccccc1)C[C@@H](C(=O)O)N(C(=O)C(c1ccccc1)c1ccccc1)C2 [OLODANRIGAN]	451 and 163
Cc1cc(NC(=O)NCCN2CCC(O)(Cc3ccccc3)CC2)c2ccccc2n1 [PALOSURAN]	421 and 180
C[C@H](NC(=O)c1c(C(F)F)nn(C)c1Oc1cccc(C(F)(F)F)c1)c1ccc(C(=O)O)cc1 [PALUPIPRANT]	463 and 223
